Data set [1] is described as follows: Drug metabolism in human liver microsomes after 15 mins. In kind it is ADME, microsome. As to conditions: liver microsomes, read-out: Drug metabolism. A digest of the protocol: (§1)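 Percentage of compound metabolized after 15 min incubation with human or rat liver microsomes.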
(In general: Liver microsomes are vesicles of endoplasmic reticulum, rich in cytochrome P450 enzymes.)

A short description of data set [2]: Cytotoxicity against African green monkey Vero cells assessed as cell growth inhibition after 4 days by MTS/PMS method. The data set is classed as cell-based. Particulars: chlorocebus sabaeus, Vero cells. Put shortly: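 Cytotoxicity run as in the yield assay, but without virus. Vero cells (5×10^4/well) were exposed to 3- or 5-fold serial dilutions in MEM with 2% FBS. Viability was read by the MTS/PMS colorimetric method. CC50 was derived by logarithmic interpolation.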

The nature of data set [3]: Protein binding in rat plasma. In kind it is ADME, cell-free. Particulars: read-out: PPB (converted).
A further data set has as its system P-gp (MDR1). The data set is described as follows: Apparent permeability across apical to basolateral side in MDR1 transfected pig LLC-PK1 cells in absence of P-gp inhibitor GF120918. The data set is classed as ADME, cell-based, Sus scrofa. As to conditions: LLC-PK1. Put shortly: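 Permeability measured in MDR1-transfected LLC-PK1 cells without the P-gp inhibitor GF120918.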

Data set [4] can be described thus: Solubility of the compound in DMSO solution at pH 7.4. The data set is classed as physicochemical. Particulars: read-out: solubility. A digest of the protocol:
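Solubility measured at pH 7.4, starting from a DMSO solution.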

A further data set addresses Cytochrome P450 2D6 (Homo sapiens, UniProt P10635). The data set is described as follows: Inhibition of CYP2D6 (unknown origin). The data set is classed as ADME.
For another data set, the target named is Cytochrome P450 3A4 (Homo sapiens, UniProt P08684). Nature of the data set: Inhibition of CYP3A4 (unknown origin). In kind it is ADME.
Another data set deals with dengue virus type 2. The data set is described as follows: Antiviral activity against Dengue virus 2 Rega infected in African green monkey Vero cells assessed as reduction in viral yield after 4 days by qRT-PCR analysis. The data set is classed as functional, organism-based. As to conditions: Dengue virus, Rega, Vero, 96 h. Put shortly: (§2)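 Virus yield reduction in Vero cells (seeded 5×10^4/well). Next day infected with DENV (MOI 0.01) in assay medium (MEM, 2% FBS, 0.075% bicarbonate, 2 mM L-glutamine). After 1 h, input virus was removed and cells rinsed 3 times. Medium with 3- or 5-fold compound serial dilutions was then added. Incubation was 4 days (DENV-2, DENV-4) or 7 days (DENV-1, DENV-3). Supernatant viral RNA was measured by RT-qPCR, and EC50 obtained by logarithmic interpolation.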
(In general: Quantitative PCR measures a nucleic acid by following its amplification.)

Data set [5] can be described thus: Drug metabolism in rat liver microsomes after 15 mins. In kind it is ADME, microsome. As to conditions: liver microsomes, read-out: Drug metabolism. A digest of the protocol: as §1
For another data set, the target named is Cytochrome P450 2C19 (Homo sapiens, UniProt P33261). The data set is described as follows: Inhibition of CYP2C19 (unknown origin). The data set is classed as ADME.
A short description of data set [6]: Protein binding in human plasma. As to conditions: read-out: PPB (converted). The data set is classed as ADME, cell-free.
The target in a further data set is T1, Cytochrome P450 1A2 (Homo sapiens, UniProt P05177).
T1 sequence (P05177 whole entry): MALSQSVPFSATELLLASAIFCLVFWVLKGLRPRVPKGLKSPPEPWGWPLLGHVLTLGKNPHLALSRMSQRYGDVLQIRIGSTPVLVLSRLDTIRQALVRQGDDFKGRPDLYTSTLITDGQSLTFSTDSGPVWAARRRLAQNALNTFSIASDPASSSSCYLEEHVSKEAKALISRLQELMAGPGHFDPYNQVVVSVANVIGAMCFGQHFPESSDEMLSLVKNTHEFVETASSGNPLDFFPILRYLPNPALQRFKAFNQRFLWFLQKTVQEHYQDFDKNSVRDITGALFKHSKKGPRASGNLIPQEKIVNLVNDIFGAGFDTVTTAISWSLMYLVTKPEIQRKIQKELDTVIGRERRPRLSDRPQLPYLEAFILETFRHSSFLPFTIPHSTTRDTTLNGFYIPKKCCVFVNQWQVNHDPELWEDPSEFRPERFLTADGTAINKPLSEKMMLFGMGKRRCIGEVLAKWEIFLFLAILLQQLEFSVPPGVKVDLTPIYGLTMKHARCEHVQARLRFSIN
The data set is described as follows: Inhibition of CYP1A2 (unknown origin). The data set is classed as ADME.

A further data set deals with Cytochrome P450 2C9 (Homo sapiens, UniProt P11712). The data set is described as follows: Inhibition of CYP2C9 (unknown origin). The data set is classed as ADME.
Data set [7] deals with Salmonella typhimurium. Nature of the data set: Mutagenicity in Salmonella typhimurium in absence of human liver S9 fraction by Ames test. The data set is classed as toxicity, organism-based. Particulars: salmonella enterica subsp. enterica serovar typhimurium. (The Ames test detects mutagens through reverse mutation in bacteria.)
Data set [8] deals with Salmonella typhimurium. Nature of the data set: Mutagenicity in Salmonella typhimurium in presence of human liver S9 fraction by Ames test. The data set is classed as toxicity, organism-based. As to conditions: salmonella enterica subsp. enterica serovar typhimurium.
For another data set, the system named is dengue virus type 1. The data set is described as follows: Antiviral activity against Dengue virus 1 Djibouti D1/H/IMTSSA/98/606 infected in African green monkey Vero cells assessed as reduction in viral yield after 7 days by qRT-PCR analysis. In kind it is functional, organism-based. As to conditions: Djibouti D1/H/IMTSSA/98/606, Vero, 168 h. Put shortly:
as §2

A further data set relates to dengue virus type 3. The data set is described as follows: Antiviral activity against Dengue virus 3 H87 infected in African green monkey Vero cells assessed as reduction in viral yield after 7 days by qRT-PCR analysis. The data set is classed as functional, organism-based. Particulars: 168 h. A digest of the protocol:
as §2

For a further data set, the system named is dengue virus type 4. The data set is described as follows: Antiviral activity against Dengue virus 4 DAKHD34460 infected in African green monkey Vero cells assessed as reduction in viral yield after 4 days by qRT-PCR analysis. The data set is classed as functional, organism-based. Particulars: 96 h. Put shortly: as §2
For data set [9], the target named is Voltage-gated inwardly rectifying potassium channel KCNH2 (Homo sapiens, UniProt Q12809). The data set is described as follows: Inhibition of human ERG.

≈ marks a conversion by molar mass, not a printed value.

By CC50 is commonly meant the concentration at which the toxic effect on the cells reaches its halfway point. One may read the Papp A→B as the apparent permeability from the apical to the basolateral side of a cell layer. As a reminder, the solubility is how much of the substance goes into solution per volume. Broadly, the IC50 is the concentration at which inhibition is half-maximal. As usually defined, the EC50 is the concentration needed to bring the measured effect to its halfway point.

Chain of Cytochrome P450 2C19 (P33261 whole entry): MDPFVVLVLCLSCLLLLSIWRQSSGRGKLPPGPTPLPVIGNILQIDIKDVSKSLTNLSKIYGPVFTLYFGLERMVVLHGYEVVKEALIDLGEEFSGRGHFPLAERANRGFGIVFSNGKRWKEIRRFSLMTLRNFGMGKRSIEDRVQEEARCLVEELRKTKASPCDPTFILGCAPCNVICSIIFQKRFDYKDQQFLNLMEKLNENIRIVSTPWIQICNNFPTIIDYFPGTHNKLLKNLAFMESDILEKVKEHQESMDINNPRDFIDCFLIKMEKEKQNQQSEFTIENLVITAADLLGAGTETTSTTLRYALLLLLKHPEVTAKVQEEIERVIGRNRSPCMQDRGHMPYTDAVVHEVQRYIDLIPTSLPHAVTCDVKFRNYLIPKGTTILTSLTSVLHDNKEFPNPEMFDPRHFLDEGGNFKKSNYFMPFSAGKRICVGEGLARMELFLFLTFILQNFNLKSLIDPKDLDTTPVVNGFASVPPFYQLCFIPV
Chain of Cytochrome P450 3A4 (P08684 whole entry): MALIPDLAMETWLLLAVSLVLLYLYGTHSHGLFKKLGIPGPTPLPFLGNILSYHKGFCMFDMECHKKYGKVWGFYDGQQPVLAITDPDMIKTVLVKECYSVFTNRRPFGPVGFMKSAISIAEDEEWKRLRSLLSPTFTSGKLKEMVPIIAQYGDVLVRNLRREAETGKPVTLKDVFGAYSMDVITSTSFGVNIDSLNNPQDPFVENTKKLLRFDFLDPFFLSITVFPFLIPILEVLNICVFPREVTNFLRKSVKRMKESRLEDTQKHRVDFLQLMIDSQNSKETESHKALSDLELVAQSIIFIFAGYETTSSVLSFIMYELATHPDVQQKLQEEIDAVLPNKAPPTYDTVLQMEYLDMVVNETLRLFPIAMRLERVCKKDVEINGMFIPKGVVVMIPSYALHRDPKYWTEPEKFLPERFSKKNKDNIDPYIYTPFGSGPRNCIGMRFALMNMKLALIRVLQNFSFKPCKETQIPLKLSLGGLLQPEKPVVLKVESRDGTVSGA
Chain of Cytochrome P450 2C9 (P11712 whole entry): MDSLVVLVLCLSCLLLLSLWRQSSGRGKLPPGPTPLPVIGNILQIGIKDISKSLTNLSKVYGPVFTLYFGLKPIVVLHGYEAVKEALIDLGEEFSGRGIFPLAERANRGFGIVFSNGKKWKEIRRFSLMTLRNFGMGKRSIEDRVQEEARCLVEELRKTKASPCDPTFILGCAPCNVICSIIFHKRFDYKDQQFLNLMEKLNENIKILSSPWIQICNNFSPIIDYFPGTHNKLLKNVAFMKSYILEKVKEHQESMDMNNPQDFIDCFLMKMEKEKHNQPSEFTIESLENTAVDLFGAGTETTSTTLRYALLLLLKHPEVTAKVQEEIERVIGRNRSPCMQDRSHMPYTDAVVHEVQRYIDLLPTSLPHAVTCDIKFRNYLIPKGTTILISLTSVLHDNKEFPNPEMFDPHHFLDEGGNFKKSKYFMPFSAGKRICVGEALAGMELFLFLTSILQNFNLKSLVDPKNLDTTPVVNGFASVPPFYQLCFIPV
Chain of Cytochrome P450 2D6 (P10635 whole entry): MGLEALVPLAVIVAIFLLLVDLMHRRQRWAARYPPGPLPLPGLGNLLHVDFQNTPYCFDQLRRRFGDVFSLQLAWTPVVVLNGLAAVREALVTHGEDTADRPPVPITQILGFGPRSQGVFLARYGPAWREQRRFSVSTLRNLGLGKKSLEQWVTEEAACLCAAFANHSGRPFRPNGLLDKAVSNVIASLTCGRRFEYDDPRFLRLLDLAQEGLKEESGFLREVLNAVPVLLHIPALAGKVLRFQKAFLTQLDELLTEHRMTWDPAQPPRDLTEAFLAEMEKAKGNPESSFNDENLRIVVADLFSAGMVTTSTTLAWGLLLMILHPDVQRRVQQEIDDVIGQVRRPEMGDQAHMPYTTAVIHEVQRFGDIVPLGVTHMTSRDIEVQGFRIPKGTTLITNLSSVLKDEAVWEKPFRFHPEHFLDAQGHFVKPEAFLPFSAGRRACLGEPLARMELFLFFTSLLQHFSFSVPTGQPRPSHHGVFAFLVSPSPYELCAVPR
Chain of Voltage-gated inwardly rectifying potassium channel KCNH2 (Q12809 whole entry): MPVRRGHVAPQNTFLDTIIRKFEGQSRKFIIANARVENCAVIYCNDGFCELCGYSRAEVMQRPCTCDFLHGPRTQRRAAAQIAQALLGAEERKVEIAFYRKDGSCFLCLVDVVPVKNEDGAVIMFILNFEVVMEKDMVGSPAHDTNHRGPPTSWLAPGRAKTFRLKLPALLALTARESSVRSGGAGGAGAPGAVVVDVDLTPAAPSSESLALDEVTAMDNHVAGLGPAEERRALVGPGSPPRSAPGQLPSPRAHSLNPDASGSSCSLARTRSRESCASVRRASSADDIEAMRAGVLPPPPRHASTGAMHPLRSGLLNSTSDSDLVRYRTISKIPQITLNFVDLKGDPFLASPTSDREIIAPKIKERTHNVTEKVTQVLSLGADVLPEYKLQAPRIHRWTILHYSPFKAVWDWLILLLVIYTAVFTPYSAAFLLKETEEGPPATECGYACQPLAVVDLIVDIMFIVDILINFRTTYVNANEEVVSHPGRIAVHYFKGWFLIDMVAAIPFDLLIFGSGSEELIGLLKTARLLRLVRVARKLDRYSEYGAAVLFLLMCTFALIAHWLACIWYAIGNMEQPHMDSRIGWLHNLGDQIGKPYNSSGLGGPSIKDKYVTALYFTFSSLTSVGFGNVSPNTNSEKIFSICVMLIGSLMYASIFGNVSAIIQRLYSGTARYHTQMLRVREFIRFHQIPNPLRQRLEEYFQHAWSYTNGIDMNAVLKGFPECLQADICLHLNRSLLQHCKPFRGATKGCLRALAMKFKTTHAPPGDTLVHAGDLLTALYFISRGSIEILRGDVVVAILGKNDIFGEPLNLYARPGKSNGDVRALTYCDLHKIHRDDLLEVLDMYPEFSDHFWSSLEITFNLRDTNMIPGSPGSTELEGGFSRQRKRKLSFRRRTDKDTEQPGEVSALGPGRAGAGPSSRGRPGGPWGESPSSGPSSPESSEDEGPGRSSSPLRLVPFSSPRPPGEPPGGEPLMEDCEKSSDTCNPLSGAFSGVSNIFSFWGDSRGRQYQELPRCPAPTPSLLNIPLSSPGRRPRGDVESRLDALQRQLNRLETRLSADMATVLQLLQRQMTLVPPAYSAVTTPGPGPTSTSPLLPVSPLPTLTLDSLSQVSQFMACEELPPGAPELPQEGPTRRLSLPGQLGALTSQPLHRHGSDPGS

As for `COc1cccc(NC(C(=O)c2c[nH]c3ccccc23)c2nc3ccccc3o2)c1` (stereo not drawn), the metabolised at 0.25 h was 19% in data set [1] and 99% in data set [5]. For the same compound, in data set [2], the CC50 at 96 h is 13 µM. In addition, the results for the fraction unbound in data set [3] and in data set [6] were less than 0.004 and less than 0.002, respectively. In the data set with P-gp (MDR1), the Papp A→B was 5.6 ×10⁻⁶ cm/s. Further, the solubility in data set [4] worked out at 1 µM (≈ 0.397 µg/mL). For the same compound, the IC50 against Cytochrome P450 2D6 was more than 10 µM; against Cytochrome P450 3A4, more than 10 µM; against Cytochrome P450 2C19 it was 3.2 µM; against Cytochrome P450 1A2 it was 4.2 µM; against Cytochrome P450 2C9, 6.1 µM. The EC50 with dengue virus type 2 turned out to be 0.011 µM.
For the compound `COc1cccc(NC(C(=O)c2c[nH]c3ccccc23)c2ccccc2)c1` (stereo not drawn), the Activity entry in the data set with Salmonella typhimurium [7] and in the data set with Salmonella typhimurium [8] was “Non-Toxic” throughout. Moreover, in data set [2], the CC50 at 96 h amounted to 18 µM. Also, in the data set with dengue virus type 2, the EC50 was found to be 0.073 µM.
Regarding `COc1cc(NC(C(=O)c2c[nH]c3ccccc23)c2cccnc2)cc(OC)c1` (stereo not drawn), the CC50 at 96 h in [2] was determined as 69 µM. The EC50 is 0.173 µM in the data set on dengue virus type 1, 0.31 µM in the data set with dengue virus type 3, 2.5 µM in the data set on dengue virus type 4 and 0.015 µM in the data set on dengue virus type 2.
Regarding `COc1cncc(NC(C(=O)c2c[nH]c3ccccc23)c2ccccc2)c1` (stereo not drawn), the metabolised at 0.25 h in data set [1] worked out at 23%; in data set [5], 86%. The Activity result in the data set on Salmonella typhimurium [7] and in the data set with Salmonella typhimurium [8] was “Non-Toxic” in each case. Further, in data set [2], the CC50 at 96 h is 20 µM. For the same compound, the results for the fraction unbound in [3] and in data set [6] were 0.008 and 0.005, respectively. Moreover, the Papp A→B in the data set with P-gp (MDR1) stood at 4.7 ×10⁻⁶ cm/s. In addition, the solubility in data set [4] is 42 µM (≈ 15 µg/mL). For the same compound, the IC50 turned out to be 8.4 µM against Cytochrome P450 2D6; 0.05 µM against Cytochrome P450 3A4; 3.5 µM in data set [9]; 2.5 µM against Cytochrome P450 2C19; 2.8 µM on Cytochrome P450 1A2; 3.3 µM at Cytochrome P450 2C9. Moreover, in the data set with dengue virus type 2, the EC50 was determined as 0.036 µM.
As to `COc1cc(CO)cc(NC(C(=O)c2c[nH]c3ccccc23)c2ccccc2)c1` (stereo not drawn), the metabolised at 0.25 h in data set [1] came out at 18%; in data set [5] it was 85%. Besides, the CC50 at 96 h in [2] was found to be 71 µM. The solubility in data set [4] was 50 µM (≈ 19.3 µg/mL). Moreover, the concentration for a half-maximal effect (EC50) in the data set with dengue virus type 2 worked out at 0.065 µM.
Take `COc1cc(NC(C(=O)c2c[nH]c3ccccc23)c2ccccc2)cc(OCCCO)c1` (stereo not drawn): the metabolised at 0.25 h stood at 8% in [1] and 67% in data set [5]. Moreover, the CC50 at 96 h in data set [2] amounted to 50 µM. Besides, the solubility in data set [4] amounted to 30 µM (≈ 12.9 µg/mL). Besides, in the data set on dengue virus type 2, the EC50 is 0.085 µM.
For `COc1cc(NC(C(=O)c2c[nH]c3ccccc23)c2ccc(F)cc2)cc(OCCO)c1` (stereo not drawn), in that order: 7%, 23%, 46 µM, 27 µM (≈ 11.7 µg/mL) and 0.013 µM.

Values taken from ChEMBL document CHEMBL4196174, “Discovery of Indole Derivatives as Novel and Potent Dengue Virus Inhibitors” (J Med Chem, 2018).
